Results reported in ChEMBL document CHEMBL4130501 (Eur J Med Chem, 2017).
pIC50: −log10 of the molar value. Calls of active or inactive are those of the source. The rule behind the calls is not given here.

Key:
[1] = target: Amyloid-beta precursor protein (Homo sapiens) (UniProt P05067); assay: Inhibition of self-induced amyloid beta (1 to 42) (unknown origin) aggregation at 10 uM after 24 hrs by thioflavin T-based fluorometric assay relative to control
Summary of the method: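 Self-mediated Aβ1-42 aggregation was followed by thioflavin-T fluorescence with 10 µM inhibitor present. Percent inhibition was reported as mean ± SEM.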

[2] = target: T1, Cholinesterase (Homo sapiens, UniProt P06276); assay: Inhibition of BuChE (unknown origin) at 500 nM pre-incubated for 20 mins before S-Butyrylthiocholine iodide substrate addition by Ellman reagent based spectrophotometry
T1 sequence (P06276 whole entry): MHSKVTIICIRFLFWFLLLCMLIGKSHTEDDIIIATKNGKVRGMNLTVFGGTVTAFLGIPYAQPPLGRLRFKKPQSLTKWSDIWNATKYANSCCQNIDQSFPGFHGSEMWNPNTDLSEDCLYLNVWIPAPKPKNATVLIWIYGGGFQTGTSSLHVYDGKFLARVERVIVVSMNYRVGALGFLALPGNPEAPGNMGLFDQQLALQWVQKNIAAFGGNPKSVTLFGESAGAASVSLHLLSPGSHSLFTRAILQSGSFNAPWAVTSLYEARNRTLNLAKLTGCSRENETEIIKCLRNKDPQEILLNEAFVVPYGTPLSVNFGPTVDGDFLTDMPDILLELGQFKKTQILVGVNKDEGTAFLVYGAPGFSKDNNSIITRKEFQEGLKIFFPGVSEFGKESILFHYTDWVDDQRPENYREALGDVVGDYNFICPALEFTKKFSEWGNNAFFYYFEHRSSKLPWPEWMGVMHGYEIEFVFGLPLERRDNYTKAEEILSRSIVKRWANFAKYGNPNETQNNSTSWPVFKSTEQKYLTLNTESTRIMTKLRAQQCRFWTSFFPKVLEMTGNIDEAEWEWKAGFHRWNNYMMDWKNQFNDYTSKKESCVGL
Summary of the method: (§1)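 Cholinesterase inhibition was tested with the compound at 500 nM and reported as percent inhibition, mean ± SEM.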

[3] = target: T1, Cholinesterase; assay: Inhibition of BuChE (unknown origin) pre-incubated for 20 mins before S-Butyrylthiocholine iodide substrate addition by Ellman reagent based spectrophotometry
[4] = Inhibition of AChE (unknown origin) at 500 nM pre-incubated for 20 mins before acetylthiocholine iodide substrate addition by Ellman reagent based spectrophotometry; conditions: Homo sapiens; summary of the method: as §1
[5] = test system: HT-22; assay: Neuroprotective activity against glutamate-induced cytotoxicity in mouse HT22 cells assessed as increase cell viability at 10 uM pre-incubated for 30 mins before glutamate stimulation for 24 hrs by MTT assay; assay type: functional, cell-based
Summary of the method: (§2)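 HT22 cells were pretreated for 30 min with compounds at 3, 10 or 30 µM, then exposed to […] glutamate for 24 h. Viability was read by MTT (n = 3) and compared against the glutamate-only group and the control.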

[6] = test system: HT-22; assay: Cytotoxicity in mouse HT22 cells assessed as reduction in cell viability at 30 uM incubated for 24 hrs by MTT assay; assay type: cell-based; conditions: ht-22, 24 h
Summary of the method: (§3)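 Mouse HT22 cells were exposed to compounds at 30, 50 and 100 µM for 24 h. Viability was read by colorimetric MTT assay and compared with untreated control cells (n = 3).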

[7] = Antioxidant activity assessed as DPPH radical scavenging activity incubated for 60 mins under dark condition by spectrophotometry; assay type: functional
Summary of the method: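 DPPH radical scavenging was measured, and the IC50 was taken as the compound concentration giving 50% scavenging.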

[8] = test system: HT-22; assay: Neuroprotective activity against glutamate-induced cytotoxicity in mouse HT22 cells assessed as increase cell viability at 30 uM pre-incubated for 30 mins before glutamate stimulation for 24 hrs by MTT assay; assay type: functional, cell-based; summary of the method: as §2
[9] = test system: HT-22; assay: Cytotoxicity in mouse HT22 cells assessed as reduction in cell viability at 30 to 100 uM incubated for 24 hrs by MTT assay; assay type: cell-based; conditions: ht-22, 24 h; summary of the method: as §3
[10] = Permeability at 100 ug/ml incubated for 10 hrs by PAMPA method; assay type: ADME; conditions: read-out: Peff
Summary of the method: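 Passive BBB permeation was measured by PAMPA-BBB through an artificial lipid membrane, with Pe given in 10^-6 cm s^-1. Classification: Pe > 4.7 is CNS+, 4.7 to 1.8 is uncertain, and Pe < 1.8 is CNS−.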

[11] = Metal chelating activity against Cupric ions assessed as induction of isosbestic shift of maximum absorption upon addition of CuCl2 at 10 uM incubated for 30 mins UV-Vis spectrophotometry
[12] = test system: HT-22; assay: Cytotoxicity in mouse HT22 cells assessed as reduction in cell viability at 100 uM incubated for 24 hrs by MTT assay; assay type: cell-based; conditions: ht-22, 24 h; summary of the method: as §3
[13] = test system: HT-22; assay: Neuroprotective activity against glutamate-induced cytotoxicity in mouse HT22 cells assessed as increase cell viability at 3 to 30 uM pre-incubated for 30 mins before glutamate stimulation for 24 hrs by MTT assay; assay type: functional, cell-based; summary of the method: as §2

Amyloid-beta precursor protein (Homo sapiens), sequence (P05067 whole entry): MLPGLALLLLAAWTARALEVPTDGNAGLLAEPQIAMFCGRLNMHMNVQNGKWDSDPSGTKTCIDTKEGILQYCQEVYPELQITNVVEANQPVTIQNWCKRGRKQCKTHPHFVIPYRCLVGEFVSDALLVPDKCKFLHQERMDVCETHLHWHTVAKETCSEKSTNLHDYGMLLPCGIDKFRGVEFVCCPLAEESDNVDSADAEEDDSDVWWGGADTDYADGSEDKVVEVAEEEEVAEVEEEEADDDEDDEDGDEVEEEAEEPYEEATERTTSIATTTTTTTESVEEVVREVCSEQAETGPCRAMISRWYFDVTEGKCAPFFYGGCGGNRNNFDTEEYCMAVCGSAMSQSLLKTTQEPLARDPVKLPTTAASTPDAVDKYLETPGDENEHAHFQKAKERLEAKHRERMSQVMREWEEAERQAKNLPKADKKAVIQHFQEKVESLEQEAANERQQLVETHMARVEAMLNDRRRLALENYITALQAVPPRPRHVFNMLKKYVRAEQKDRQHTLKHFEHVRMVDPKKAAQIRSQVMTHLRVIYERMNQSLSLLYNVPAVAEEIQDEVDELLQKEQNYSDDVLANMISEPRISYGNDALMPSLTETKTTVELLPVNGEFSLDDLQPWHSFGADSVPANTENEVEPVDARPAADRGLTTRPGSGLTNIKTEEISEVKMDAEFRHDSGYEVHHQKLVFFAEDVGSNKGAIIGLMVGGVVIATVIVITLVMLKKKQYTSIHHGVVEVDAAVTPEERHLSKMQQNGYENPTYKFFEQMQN

| SMILES | inhibition [1] | inhibition [2] | pIC50 [3] | inhibition [4] | Activity [5] | Activity [6] | pIC50 [7] | Activity [8] | Activity [9] | Papp at 10 h, 100 ug/ml [10] | Activity [11] | Activity [12] | Activity [13] |
| --- | --- | --- | --- | --- | --- | --- | --- | --- | --- | --- | --- | --- | --- |
| CCN(C)C(=O)Oc1cccc(CNC(=O)c2cc(=O)c3ccccc3o2)c1 | 55.2% | 37.1% | 6.19 | 12.7% | Active | Toxic | < 4.00 |  |  |  |  |  |  |
| CCN(C)C(=O)Oc1cccc(CCNC(=O)CCCCC2CCSS2)c1 (stereo unspecified) | 49.8% | 76.7% | 6.47 | -1.48% |  |  | 5.31 | inactive | Non-Toxic | 12.1 ×10⁻⁶ cm/s |  |  |  |
| CCN(C)C(=O)Oc1cccc(CCNC(=O)c2cc(O)c(O)c(O)c2)c1 | 27.1% | 58.8% | 6.34 | 3.48% |  |  | 4.93 |  |  | 5.14 ×10⁻⁶ cm/s | Active | Toxic | inactive |
| CCN(C)C(=O)Oc1cccc(CNC(=O)CCCCC2CCSS2)c1 (stereo unspecified) | 51.8% | 77.3% | 6.42 | 3.66% |  |  | 5.37 | inactive | Non-Toxic | 27.8 ×10⁻⁶ cm/s | Active |  |  |
| CCN(C)C(=O)Oc1cccc(NC(=O)c2cc(O)c(O)c(O)c2)c1 | 47.3% | 7.98% |  | 23.6% | Active |  | 4.97 |  |  | 3.08 ×10⁻⁶ cm/s | Active | Toxic |  |
| CCN(C)C(=O)Oc1cccc([C@H](C)N(C)C)c1 [RIVASTIGMINE] |  | 30.1% |  | 1.92% |  |  |  |  |  | 16.3 ×10⁻⁶ cm/s |  |  |  |
| CCN(C)C(=O)Oc1cccc(NC(=O)CCCCC2CCSS2)c1 (stereo unspecified) | 46.3% | 77.4% | 6.45 | 0.51% |  |  | 5.34 | inactive | Non-Toxic | 10.3 ×10⁻⁶ cm/s | Active |  |  |
| Cc1c(C)c2c(c(C)c1O)CCC(C)(C(=O)O)O2 (stereo unspecified) [TROLOX] |  |  |  |  |  |  | 4.63 |  |  |  |  |  |  |
| CCN(C)C(=O)Oc1cccc(CNC(=O)c2cc(O)c(O)c(O)c2)c1 | 51.8% | 2.39% |  | 5.53% |  |  | 4.89 | Active | Non-Toxic | 4.86 ×10⁻⁶ cm/s | Active |  |  |
| CCN(C)C(=O)Oc1cccc(CCNC(=O)c2cc(=O)c3ccccc3o2)c1 | 67.4% | 49.1% | 6.29 | 22.1% |  |  | < 4.00 |  | Toxic |  |  |  | inactive |
| CCN(C)C(=O)Oc1cccc(NC(=O)c2cc(=O)c3ccccc3o2)c1 | 63.8% | 53.8% | 6.29 | 9.03% |  |  | < 4.00 |  | Toxic |  |  |  | inactive |
